Test results reported in ChEMBL document CHEMBL4028848, “Discovery of N-{4-[5-(4-Fluorophenyl)-3-methyl-2-methylsulfanyl-3H-imidazol-4-yl]-pyridin-2-yl}-acetamide (CBS-3595), a Dual p38α MAPK/PDE-4 Inhibitor with Activity against TNFα-Related Diseases” (J Med Chem, 2017).
The source made the active and inactive calls. The calls are words filed in the database; no cut-off is given here.

How the values were obtained:
[1] = Tmax in cynomolgus monkey at 20 mg/kg, po measured on day 1 and 27 post dose by LC-MS/MS analysis; format: ADME, organism-based, Macaca fascicularis; conditions: in vivo
Liver = test: Drug metabolism in rat liver microsomes assessed as 4-(4-(4-fluorophenyl)-1-methyl-2-(methylsulfinyl)-1H-imidazol-5-yl)pyridin-2-amine formation at 10 to 100 uM; format: ADME, microsome
Method in brief: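 Test compound incubated at 10, 30 and 100 μM with liver microsomes from rat, Cynomolgus monkey or human, and metabolites monitored.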

[2] = molecular target: Ephrin type-B receptor 2 (Homo sapiens) (UniProt P29323); test: Inhibition of EphB2 (unknown origin) at 10 uM relative to control
Sequence of Ephrin type-B receptor 2 (Homo sapiens) (P29323 whole entry): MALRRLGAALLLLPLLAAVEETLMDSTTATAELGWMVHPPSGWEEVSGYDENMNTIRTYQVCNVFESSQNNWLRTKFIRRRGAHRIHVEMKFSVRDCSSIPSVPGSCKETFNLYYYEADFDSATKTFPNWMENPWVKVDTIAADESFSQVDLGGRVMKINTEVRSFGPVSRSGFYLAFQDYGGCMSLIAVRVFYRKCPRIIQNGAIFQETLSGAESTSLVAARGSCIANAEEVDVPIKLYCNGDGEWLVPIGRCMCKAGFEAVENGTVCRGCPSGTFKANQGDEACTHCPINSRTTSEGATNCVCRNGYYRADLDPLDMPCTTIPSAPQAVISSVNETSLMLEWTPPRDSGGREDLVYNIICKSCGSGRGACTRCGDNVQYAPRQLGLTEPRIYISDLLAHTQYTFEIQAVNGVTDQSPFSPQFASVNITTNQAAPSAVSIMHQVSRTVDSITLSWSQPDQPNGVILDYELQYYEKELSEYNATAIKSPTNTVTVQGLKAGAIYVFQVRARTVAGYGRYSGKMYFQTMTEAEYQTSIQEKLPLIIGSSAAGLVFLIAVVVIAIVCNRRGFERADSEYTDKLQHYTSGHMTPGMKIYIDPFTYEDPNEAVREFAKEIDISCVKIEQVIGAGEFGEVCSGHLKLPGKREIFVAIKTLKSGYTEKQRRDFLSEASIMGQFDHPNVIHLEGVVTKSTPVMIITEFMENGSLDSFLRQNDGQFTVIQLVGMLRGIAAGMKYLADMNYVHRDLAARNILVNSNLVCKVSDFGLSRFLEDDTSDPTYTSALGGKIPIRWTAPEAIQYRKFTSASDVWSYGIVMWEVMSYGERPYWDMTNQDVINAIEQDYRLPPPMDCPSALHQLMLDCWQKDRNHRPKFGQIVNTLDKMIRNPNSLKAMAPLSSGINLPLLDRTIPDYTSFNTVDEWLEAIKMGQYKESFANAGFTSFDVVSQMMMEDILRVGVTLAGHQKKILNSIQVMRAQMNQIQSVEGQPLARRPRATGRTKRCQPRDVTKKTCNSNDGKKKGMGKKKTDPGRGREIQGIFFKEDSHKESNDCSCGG

[3] = Apparent permeability in human Caco2 cells at 10 uM; format: ADME, cell-based; conditions: Caco-2
Mus musculus [4] = test: In vivo inhibition of P38 MAPKalpha in BALB/c mouse assessed as decrease in LPS/GalN-stimulated TNFalpha level in plasma at 10 mg/kg, po administered via gavage pretreated for 1 hr followed by LPS/GalN addition measured after 1.5 hrs relative to control; format: functional
Method in brief: (§1)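 Male BALB/c mice, n = 6/group, given 3, 10 or 30 mg/kg orally by gavage 1 h before i.p. D-GalN (500 mg/kg) plus LPS (1.5 μg/kg). Blood was taken by cardiac puncture and plasma TNFα measured against a vehicle-only control.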

Rattus norvegicus [5] = test: Toxicity in rat assessed as soft feces at 30 to 300 mg/kg, po administered as single dose; format: organism-based; conditions: in vivo
[6] = molecular target: Adenosine receptor A1 (Homo sapiens) (UniProt P30542); test: Antagonist activity at adenosine A1 receptor (unknown origin) at 10 uM relative to control
Sequence of Adenosine receptor A1 (Homo sapiens) (P30542 whole entry): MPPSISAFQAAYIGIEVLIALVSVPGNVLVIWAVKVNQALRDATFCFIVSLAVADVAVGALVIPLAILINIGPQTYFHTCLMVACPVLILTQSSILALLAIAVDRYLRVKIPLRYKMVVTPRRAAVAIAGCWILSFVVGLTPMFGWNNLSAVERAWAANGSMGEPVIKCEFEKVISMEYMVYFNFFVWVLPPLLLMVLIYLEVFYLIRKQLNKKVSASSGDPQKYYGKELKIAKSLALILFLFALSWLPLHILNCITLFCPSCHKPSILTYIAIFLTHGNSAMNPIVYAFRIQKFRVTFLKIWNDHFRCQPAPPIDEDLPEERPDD

[7] = Drug metabolism in human primary hepatocytes assessed as CBS-3733 formation at 10 to 100 uM; format: ADME, cell-based, Hepatocyte
Mus musculus [8] = test: In vivo inhibition of P38 MAPKalpha in BALB/c mouse assessed as decrease in LPS/GalN-stimulated TNFalpha level in plasma at 30 mg/kg, po administered via gavage pretreated for 1 hr followed by LPS/GalN addition measured after 1.5 hrs relative to control; format: functional; method in brief: as §1
Cynomolgus monkey = test: Toxicity in cynomolgus monkey assessed as decrease in QT at 6 to 20 mg/kg, po; format: organism-based, Macaca fascicularis; conditions: in vivo
[9] = Cmax in Beagle dog at 40 mg/kg, po by LC-MS/MS analysis; format: ADME, organism-based, Canis lupus familiaris; parameters: dose 40 mg/kg, route oral; conditions: in vivo
Method in brief: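 Toxicokinetics from a maximum-tolerated-dose study in four Beagle dogs given 40 mg/kg orally. Plasma levels of both parent and its predominant metabolite were monitored.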

Rattus norvegicus [10] = test: Toxicity in Sprague-Dawley rat assessed as hypoactivity at 2000 mg/kg, po administered via gavage measured on day 1 and 2; format: organism-based; conditions: in vivo
[11] = Drug uptake in LPS-stimulated female Lewis rat serum at 10 mg/kg, po pretreated for 3 hrs followed by LPS addition measured after 1.5 hrs post dose; format: ADME, organism-based; conditions: read-out: Drug uptake
Method in brief: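 Female Lewis rats, n = 8/group, dosed orally at 10 mg/kg at 1, 3 or 5 h before LPS challenge. Serum aliquots taken 1.5 h after LPS were used to measure drug concentration.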

Rattus norvegicus [12] = test: Toxicity in Sprague-Dawley rat assessed as mortality at 2000 mg/kg, po administered via gavage after 14 days; format: organism-based; conditions: in vivo, 336 h
Rattus norvegicus [13] = test: Toxicity in single po dosed rat assessed as increase in peak inspiratory flow at 100 to 300 mg/kg, po administered as single dose; format: organism-based; conditions: in vivo
[14] = molecular target: Mitogen-activated protein kinase 12 (Homo sapiens) (UniProt P53778); test: Inhibition of p38MAPK gamma (unknown origin) at 10 uM relative to control
Sequence of Mitogen-activated protein kinase 12 (Homo sapiens) (P53778 whole entry): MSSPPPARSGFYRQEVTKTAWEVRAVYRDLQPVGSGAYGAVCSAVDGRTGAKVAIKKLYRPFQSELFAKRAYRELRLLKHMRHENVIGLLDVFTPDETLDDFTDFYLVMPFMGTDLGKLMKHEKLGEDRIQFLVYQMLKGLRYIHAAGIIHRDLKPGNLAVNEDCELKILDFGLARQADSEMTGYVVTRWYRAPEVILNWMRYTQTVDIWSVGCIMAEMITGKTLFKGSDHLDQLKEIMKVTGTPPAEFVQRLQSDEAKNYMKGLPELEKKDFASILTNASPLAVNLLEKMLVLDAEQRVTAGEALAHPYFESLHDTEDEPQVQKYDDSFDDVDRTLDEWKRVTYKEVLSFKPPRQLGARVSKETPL

| Structure (SMILES) | Tmax [1] [h] | Drug metabolism (Liver) | inhibition [2] [%] | Papp at 10 µM [3] [×10⁻⁶ cm/s] | inhibition in vivo at 10 mg/kg (Mus musculus [4]) [%] | Activity (Rattus norvegicus [5]) | inhibition [6] [%] | Drug metabolism [7] | inhibition in vivo at 30 mg/kg (Mus musculus [8]) [%] | Activity (Cynomolgus monkey) | Cmax [9] [µM] | Activity (Rattus norvegicus [10]) | concentration at 1.5 h [11] [ng/mL] | Activity (Rattus norvegicus [12]) | Activity (Rattus norvegicus [13]) | inhibition [14] |
| --- | --- | --- | --- | --- | --- | --- | --- | --- | --- | --- | --- | --- | --- | --- | --- | --- |
| CC(=O)Nc1cc(-c2c(-c3ccc(F)cc3)nc([S+](C)[O-])n2C)ccn1 (stereo unspecified) | 4 | Metabolite_Detected | 60 | 18.5 | 84 | Toxic | 58 | Metabolite_Detected | 95 | Toxic | 15.6 | Toxic | 526 | Non-Toxic | Toxic |  |
| Cn1c([S+](C)[O-])nc(-c2ccc(F)cc2)c1-c1ccnc(N)c1 (stereo unspecified) |  |  |  |  |  |  |  |  |  |  |  |  |  |  |  | inactive |
